PostGolgi yeast: phenotypic screen on post-Golgi transport, primary screen; AID 739, 2007; inhibition, % at 10 µM; 0.9% of 98,000 active; post-Golgi transport phenotypic cell assay;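 further: yeast cells grown in 1536-well plates; yeast grown about 18 h at 30C before absorbance read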
Yeast growth inh: growth inhibitors of yeast BB579 in restrictive medium, primary screen, yeast lifespan-shortening project, S. cerevisiae. OD615, 48 h. inhibition, % at 10 µM. 0.51% of 140,000 active;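 active means inhibition above a set limit, 3 SD over the mean compound inhibition, cut at about 44% in these data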
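controls = amphotericin B 10 µg/mL, positive | assay system = DeaD yeast strain BB579 | schedule = 48 h compound exposure at 30 °C after 4 h preincubation | detection = OD615 turbidity measurement | medium = restrictive CSMM-D medium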
Yeast life ext: compounds extending yeast replicative lifespan, primary screen, S. cerevisiae, OD615; S. cerevisiae growth with nicotinamide; deaD strain in restrictive glucose medium; 0.68% of 130,000 active; inhibition of the nicotinamide effect, % at 10 µM; AID 775, 2007;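 active means inhibition above a set limit, placed 3 SD over the median of all compounds, cut at about 26% in these data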;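 further: 0% = nicotinamide-treated wells and 100% = cells grown without nicotinamide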
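Buffer or medium: CSMM-D glucose medium, restrictive; test system: modified budding yeast, DeaD strain; compound: single dose 10 µM compound, 0.25% DMSO; schedule: culture preincubation 4 h, compound exposure 48 h, both 30 °C; detection: optical density (absorbance) at 615 nm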
PostGolgi ctrl: growth inhibition of yeast control strain, primary screen, counter-screen for post-Golgi transport modulator project. 5% of 98,000 active. inhibition, % at 10 µM. efflux-deficient yeast background strain, growth absorbance A615, 16 h
The depositor's hits bear a star; . = no result shown. This excerpt belongs to a sample that is enriched for hits. Unless noted, no stated cut-off is given here; in the data, active means inhibition above about 30%; inactive means the rest.

SMILES	PostGolgi yeast	Yeast growth inh	Yeast life ext	PostGolgi ctrl
Cc1ccc2c(CSc3nc4ccccc4c(=O)n3CCCO)cc(=O)oc2c1C	-3	-21	-7	32*
CCC(C)n1cnc2c(c1=O)c1nc3ccccc3nc1n2Cc1ccc(OC)cc1 (configuration not stated)	-5	-35	-11	36*
NC(=O)c1ccc(C(F)(F)F)n(Cc2c(Cl)cccc2Cl)c1=O	7	-18	-4	34*
Cc1cccc(N2CCN(c3nc4ccccc4n4cnnc34)CC2)c1C	0	-5	-15	37*
COc1ccc(S(=O)(=O)NCCSCc2cccc(C)c2)cc1Br	0	-32	-2	37*
COc1ccc(OC)c(C2C(C(C)=O)=C(O)C(=O)N2Cc2cccnc2)c1 (configuration not stated)	7	-27	82*	-4
COc1ccc(NC(=S)Nc2cc(-c3ccccc3)[nH]n2)cc1Cl	-8	-14	-14	30*
COc1ccc(C2CC(c3ccc(OC)cc3)n3nc(NC(=O)c4ccco4)nc3N2)cc1 (configuration not stated)	5	-44	-7	31*
Cc1cc2cc(CCNC(=O)c3ccc(Br)o3)c(=O)[nH]c2cc1C	4	-24	-16	102*
COc1ccc2nc(NNC(=O)C3COc4ccccc4O3)sc2c1 (configuration not stated)	.	-3	-1	.
COc1ccc(C2CC(c3ccccc3)Nc3nc(NC(=O)c4ccco4)nn32)cc1 (configuration not stated)	4	-15	-22	-4
COc1cccc(NC(=O)c2cc([N+](=O)[O-])ccc2NCc2cccnc2)c1	.	-32	2	.
Cc1ccc(Cl)cc1N1CCN(C(=O)c2cc3c(=O)n(C)c4ccccc4c3n2C)CC1	-8	-23	-11	45*
COc1ccc(S(=O)(=O)N2CCC(n3cnc4cc(C(F)(F)F)ccc43)CC2)cc1	-2	-22	-2	41*
O=C(Nc1nnc(C2CCCC2)s1)C1CCC1	6	-44	-6	18
CCOC(=O)N1CCN(C(=O)CN(Cc2ccccc2)S(C)(=O)=O)CC1	5	-12	-21	5
O=C(NCc1cccnc1)C1c2ccccc2C(=O)N1C1CCCCCCC1 (configuration not stated)	5	-35	-9	34*
CN1CCN(C(=O)CSc2ccc(C(F)(F)F)cc2[N+](=O)[O-])CC1	.	-17	30*	.
O=C1C2=C(Nc3ccccc3SC2c2ccco2)c2ccccc21 (configuration not stated)	12	-24	1	72*
O=[N+]([O-])c1ccc(N/N=C/c2ccc[nH]2)cc1	.	87*	-6	.
O=C(COC(=O)CSCC(=O)N1CCCCC1)Nc1ccc(Cl)cc1	-3	-52	-20	36*
O=C(c1ccc(CN2CCOCC2)cc1)N1CCN(c2ccccc2)CC1	.	-13	.	.
Cc1ccc(/C(O)=C2\C(=O)C(=O)N(c3cc(C)on3)C2c2cccc(Br)c2)cc1 (configuration not stated)	2	7	27*	-1
CCc1nn2c(N3CCOCC3)cc(C)nc2c1-c1ccc(F)cc1	-4	-14	-12	45*
CCCCc1c(C)nn(-c2nnc3c4ccccc4n(CC)c3n2)c1C	4	-73	-12	58*
SMILES	PostGolgi yeast	Yeast growth inh	Yeast life ext	PostGolgi ctrl
Cc1cccc(NS(=O)(=O)c2ccc3c(c2)OCCO3)c1	16	4	5	-1
O=C1c2ccccc2C(Nc2ccc(F)c(Cl)c2)N1c1ccccn1 (configuration not stated)	-2	-10	-8	20
CCCc1nc(SCC(=O)N2CCc3ccccc3C2)c2ccccc2n1	2	-42	14	33*
C=CCn1c(N)c(C(=O)NCC2CCCO2)c2nc3ccccc3nc21 (configuration not stated)	33*	-37	-30	5
CC(=O)C(CC(=O)N1CCCc2ccccc21)C(=O)Nc1ccc(F)cc1 (configuration not stated)	1	-66	-5	9
COc1cc(C(=O)NCc2cccc3ccccc23)cc(Cl)c1OC	0	-47	-30	39*
Cc1cc(NC(=O)CCC(=O)N(c2ccc(F)cc2)C2(C(=O)NC3CCCCC3)CCCC2)no1	6	-40	-22	39*
c1ccc(CC2CCN(c3nnnn3-c3ccccc3)CC2)cc1	4	-14	-4	32*
Cc1cnc(NC(=O)c2cc3c(C)nn(Cc4ccccc4Cl)c3s2)s1	.	-28	5	.
O=C1OC(c2ccccc2)=C/C1=C/N1CCCCC1	-1	-23	-4	31*
Cc1ccc(NC(=O)C(=O)NCc2ccc(/C=N/NC(=O)c3c(C)nc4ccccn34)o2)cc1	.	-48	8	.
CCC(C)NS(=O)(=O)c1ccc(S(=O)(=O)N(CC(=O)Nc2ccccc2)CC2CCCO2)cc1 (configuration not stated)	-6	8	-9	-5
COc1ccc(-c2nc(C#N)c(N3CCc4ccccc4C3)o2)cc1OC	5	-25	-8	33*
CCCCN1CC(O)=C(c2nc3ccccc3[nH]2)C1=N	4	-16	-3	30*
COc1cnn(-c2ccc(C)cc2)c(=O)c1SCc1ccccc1	4	-19	0	4
CSc1nnc2n(C)c3c(c(=O)n12)C1(CCCC1)Cc1ccccc1-3	1	-20	4	38*
C=C(C)COc1ccc2c(C)c(CC(=O)OC)c(=O)oc2c1C	104*	-6	-19	109*
CCOC(=O)N1CCN(C(=O)CSCc2ccccc2)CC1	.	-22	-1	.
CCCCN(CC)C(=O)Cc1c(C(=O)O)[nH]c2ccc(Cl)cc12	3	-9	-9	32*
Cc1sc2nc(C3CC3)nc(SCC(=O)N3CCCc4ccccc43)c2c1C	.	-6	-7	.
COc1ccccc1NC(=O)CN1CCC(C(=O)c2ccc(F)cc2)CC1	-5	-33	-8	32*
O=C(/C=C/c1ccccc1)C1C(=O)c2ccccc2C1=O	.	-49	43*	.
CCOc1ccc(CCNC(=O)CSc2cc(=O)n(C)c3ccccc23)cc1OCC	.	4	-3	.
Cc1ccc(S(=O)(=O)NCCSCc2ccccc2)cc1	-1	-37	1	16
Cc1c(NC(=O)CC(=O)Nc2c(C)n(C)n(-c3ccccc3)c2=O)c(=O)n(-c2ccccc2)n1C	14	-28	-4	9
SMILES	PostGolgi yeast	Yeast growth inh	Yeast life ext	PostGolgi ctrl
O=C(/C=C/c1ccc(Cl)cc1)N1CCN(c2ccccn2)CC1	.	-5	-4	.
Cc1ccc(S(=O)(=O)N(CCC#N)CCN2CCCC2)cc1	6	-34	-24	30*
COc1cccc(-c2cnc(NCc3cc(Cl)ccc3O)n2C)c1	-7	-9	-17	71*
COc1ccccc1-c1nc(C#N)c(N2CCN(c3ccccc3)CC2)o1	3	-14	-24	26
CCN(CC)S(=O)(=O)c1ccc(S(=O)(=O)N2CCN(CCC#N)CC2)cc1	-3	15	-5	4
CCCNC(=O)CCC(NS(=O)(=O)c1ccc(C)cc1)C(=O)NCCC (configuration not stated)	-9	-33	80*	-1
Cc1csc(=Nc2ccc(S(=O)(=O)N3CCOCC3)cc2)n1Cc1ccco1	-1	-39	-5	44*
Cc1c(N2C(=O)CS/C2=N\N=C\c2ccc(Br)cc2)c(=O)n(-c2ccccc2)n1C	-2	-18	-6	-3
Cc1nc2ccccc2n1C(=O)c1cc(-c2ccc(Br)cc2)nc2ccccc12	0	-7	-7	5

Screening data as filed in PubChem.
